Screening results deposited in PubChem BioAssay by several laboratories.
HNF4A DNA FP – change in binding of human HNF4 alpha to DNA. P41235. HNF4a-FITC DNA binding, fluorescence polarization, 1 h. activity change, % at 10 µM. 360,000 tested, 0.3% active. AID 1224865; in the data active = activity change above about 30%, passing the limit was not always enough
TPT1 inh – inhibitors of Candida albicans tRNA 2'-phosphotransferase TPT1 | 300,000 tested, 0.81% active | AID 1962 | inhibition, % at 5 µM | recombinant caTPT1, FP RNA substrate dephosphorylation;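 active = inhibition above the mean of all tested compounds plus 3 SD, set per screening campaign, cut at about 24% in these data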;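 note: plate controls were DMSO alone for no effect and ferristatin control at 100 nM for full effect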
CSN inh – blocks human CSN-mediated cullin deneddylation. Q92905. Purified CSN, SCF-Nedd8-OG deneddylation, fluorescence polarization. inhibition, % at 12.5 µM. 360,000 tested, 0.38% active. AID 651999;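 active = pattern-corrected inhibition above about 35%, with an unprinted fluorescence ratio check between 0.5 and 1.5, limit read from the data, passing the limit was not always enough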;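 note: 0% = enzyme with substrate and 100% = substrate without enzyme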
Target sequence (Q92905 whole entry, looked up, one chain of several): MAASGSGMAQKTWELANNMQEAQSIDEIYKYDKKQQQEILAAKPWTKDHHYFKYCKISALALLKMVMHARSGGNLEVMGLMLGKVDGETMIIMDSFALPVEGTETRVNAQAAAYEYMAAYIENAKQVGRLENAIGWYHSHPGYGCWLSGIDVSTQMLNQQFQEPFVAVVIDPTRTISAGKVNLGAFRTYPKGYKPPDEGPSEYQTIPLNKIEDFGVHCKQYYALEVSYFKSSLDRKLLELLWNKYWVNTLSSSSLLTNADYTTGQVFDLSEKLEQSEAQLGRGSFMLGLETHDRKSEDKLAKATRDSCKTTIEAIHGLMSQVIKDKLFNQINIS
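Test system: Human Csn5 produced in HEK293T cells | Compound: 12.5 µM single point | Times: 90 min, room temperature | Signal: Fluorescence polarization readout | Read-out basis: % inhibition of substrate cleavage by Csn5 | Controls: no-enzyme wells high, enzyme-with-substrate wells low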
TbMetRS inhib – blocks T. brucei methionyl-tRNA synthetase activity. purified T. brucei MetRS, ATP depletion, Kinase-Glo luminescence. inhibition, % at 11.9 µM. 360,000 tested, 0.4% active;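 active = inhibition above a per-plate cutoff of the control wells' mean inhibition plus 3 SD, cut at about 5.5% in these data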;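 note: 0% = DMSO wells median and 100% = median of wells with control inhibitor compound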
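assay system = parasite MetRS enzyme | timing = 15 min preincubation, 2 h reaction, all 25 °C | evaluation = percent inhibition relative to median high and low control wells | medium = HEPES buffer containing pyrophosphatase, BSA, spermine, DTT | compound = single dose, 11.9 µM final nominal, 0.9% final DMSO | detection = Kinase-Glo luminescence, ATP depletion format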
IDE cell inh – cellular human IDE inhibition | P14735 | HEK cells, FAbetaB cleavage, fluorescence polarization | inhibition, % at 5.59 µM | 320,000 tested, 0.41% active | AID 434962;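 active = percent inhibition above the average of all tested compounds plus 3 SD, set per screening campaign, cut at about 16% in these data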;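 note: IDE supplied by intact live HEK cells; FP after avidin binding of uncleaved biotin substrate so inhibition keeps polarization high; 0% = DMSO wells and 100% = 60 µM reference IDE inhibitor Ii1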
IDE act – boosts human insulin-degrading enzyme activity in HEK cells. FAbeta-B cleavage, fluorescence polarization; 0% vehicle, 100% cell-free pure enzyme wells. activation, % at 5.96 µM. 340,000 tested, 0.073% active;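 active = activation above the mean of all tested compounds plus 3 SD, set per screening campaign, cut at about 17% in these data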
* marks the source's active call; other numbers are inactive results. The list is not random: actives were taken first. Their share in the collection is about 1.7%.

What do the screens show for `CCCOc1ccc(C2/C(=C(/O)c3ccc(F)cc3)C(=O)C(=O)N2CCCN(C)C)cc1` (stereo not given)?
HNF4A DNA FP: 4.4; TPT1 inh: -0.2; CSN inh: 38.8*; TbMetRS inhib: -0.6; IDE cell inh: 1.2; IDE act: 6.7

Results for CCN(c1ccccc1)c1nc(Cl)nc2c1cnn2C ?
HNF4A DNA FP: 1.7; CSN inh: 1.9; TbMetRS inhib: -0.1; IDE act: -20.4

Results for O=C(CC1SC(=Nc2ccccc2)N(CCCO)C1=O)Nc1ccc(Cl)cc1 (stereo not given) ?
HNF4A DNA FP: -0.2; TPT1 inh: 1.6; CSN inh: -2.2; TbMetRS inhib: 14.0*; IDE cell inh: 9.6; IDE act: 1.4

Results for COc1ccc(OCC(=O)NNC(=O)C(=O)N2CCCC2)cc1 ?
HNF4A DNA FP: -1.9; TPT1 inh: 1.1; CSN inh: 3.3; TbMetRS inhib: -0.2; IDE cell inh: 6.5; IDE act: 5.8

What do the screens show for `CC1(c2cccc(Br)c2)NC(=O)NC1=O` (stereo not given)?
HNF4A DNA FP: 2.1; TPT1 inh: -1.6; CSN inh: 0.7; TbMetRS inhib: -0.3; IDE cell inh: 0.2; IDE act: 2.6

What do the screens show for `Clc1cccc(-c2nc(-c3ccc(-c4nn[nH]n4)cc3)no2)c1`?
HNF4A DNA FP: 3.1; CSN inh: 11.3; TbMetRS inhib: 0.6; IDE cell inh: -1.1; IDE act: -0.6

How did COc1cc(-c2onc3ccc(Br)cc23)cc(OC)c1OC do in these assays?
HNF4A DNA FP: 43.0*; TPT1 inh: 1.9; CSN inh: -6.3; TbMetRS inhib: -0.2; IDE cell inh: -3.8; IDE act: -1.5

Results for CC(C)(C)c1ccc(C(=O)NNC(=O)CNC(=O)c2cccs2)cc1 ?
HNF4A DNA FP: 0.8; CSN inh: -6.7; TbMetRS inhib: -0.4; IDE cell inh: -1.9; IDE act: 0.3

How did Cc1cc(C)c(C(N)=O)c(Nc2ccc(F)cc2)n1 do in these assays?
HNF4A DNA FP: 2.0; TPT1 inh: -1.0; CSN inh: 0.9; TbMetRS inhib: -0.7; IDE cell inh: 0.7; IDE act: -1.3

How did COc1ccc(C)cc1S(=O)(=O)n1c([N+](=O)[O-])cnc1C do in these assays?
HNF4A DNA FP: 0.6; TPT1 inh: 1.5; CSN inh: 0.0; TbMetRS inhib: -0.2; IDE cell inh: -1.8; IDE act: 0.9

What do the screens show for `CCOC(=O)c1nn(-c2ccc(C)cc2)c(=O)cc1OCC(=O)N1CCN(c2ccccc2)CC1`?
HNF4A DNA FP: 0.4; TPT1 inh: -2.2; CSN inh: 2.6; TbMetRS inhib: -0.6; IDE cell inh: 1.0; IDE act: 2.1

How did CCOC(=O)c1c(NC(=O)COC(=O)Cn2c(C)nc3ccccc32)sc2c1CCCC2 do in these assays?
HNF4A DNA FP: 0.5; TPT1 inh: -3.5; CSN inh: 43.0*; TbMetRS inhib: 0.0; IDE cell inh: 7.0; IDE act: 1.1

What do the screens show for `Cc1nc2nc(SCC(=O)NCCCN3CCCCCC3)nn2c(C)c1Cc1ccccc1`?
HNF4A DNA FP: 68.3*; TPT1 inh: -2.2; CSN inh: 88.0*; TbMetRS inhib: -0.1; IDE cell inh: -0.4; IDE act: 0.1

How did C=CCn1c(SCC(=O)c2c(C)[nH]c3ccccc23)nnc1-c1ccncc1 do in these assays?
HNF4A DNA FP: 4.9; TPT1 inh: -8.2; CSN inh: 36.1*; TbMetRS inhib: -0.1; IDE cell inh: 5.3

How did Nc1ccc2c(c1)C(=NO)c1cc([N+](=O)[O-])ccc1-2 do in these assays?
HNF4A DNA FP: 52.2*; CSN inh: 17.6; TbMetRS inhib: 0.0; IDE act: -18.8

Results for O=C(N/N=C/c1ccncc1)c1cccc(NC(=O)c2ccc(Cl)cc2)c1 ?
HNF4A DNA FP: 11.5; TPT1 inh: -1.5; CSN inh: 77.8*; TbMetRS inhib: -0.2; IDE cell inh: 0.4; IDE act: -0.1

What do the screens show for `COc1ccc(-c2ccc3c(=O)cc(-c4ccsc4)oc3c2)cn1`?
HNF4A DNA FP: 62.8*; CSN inh: 104.4*; TbMetRS inhib: -0.3; IDE cell inh: 2.8; IDE act: 0.8

What do the screens show for `CC(C)N1C(=O)S/C(=C/c2ccc(Sc3nc4ccccc4[nH]3)o2)C1=O`?
HNF4A DNA FP: 87.7*; TPT1 inh: 0.8; CSN inh: 4.6; TbMetRS inhib: 0.1; IDE cell inh: 4.5; IDE act: -3.6

How did Cc1c(N)cc2c(c1N)C(C)(C)CC2(C)C do in these assays?
HNF4A DNA FP: -2.4; CSN inh: 0.8; TbMetRS inhib: -0.2; IDE act: 1.3
